According to ChEMBL document CHEMBL3407469, “Development of benzimidazole derivatives to inhibit HIV-1 replication through protecting APOBEC3G protein” (Eur J Med Chem, 2015):
The source made the active and inactive calls. The rule behind the calls is not given here.

Key:
[1] = test system: 293T; assay: Inhibition of full-length X4 tropic HIV-1 clone pNL4-3 Vif binding to ElonginC (unknown origin) transfected in human 293T cells measured at 50 uM after 48 hrs by co-immunoprecipitation assay; assay type: cell-based
Summary of the method: (§1)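 293T cells were transfected with HA-tagged Vif plus Flag-tagged EloC/EloB/Cul5 plasmids and treated with compound or DMSO. After 48 h, cells were lysed in IP lysis buffer. Lysates were incubated with anti-HA beads overnight at 4 °C and washed three times in lysis buffer before analysis of co-precipitated partners.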

[2] = test system: Mus musculus; assay: Toxicity in Balb/c mouse assessed as abnormality in kidney at 500 to 1000 mg/kg, ip; assay type: organism-based; design: dose 500-1000 mg/kg, route intraperitoneal; conditions: in vivo
Summary of the method: (§2)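 Male Balb/c mice aged 4–6 weeks were randomized into three groups (5 mice) and given a single intraperitoneal injection of 0, 500 or 1000 mg/kg. Body weight was followed for two weeks. On day 14, mice were sacrificed. Heart, liver, lung, spleen and kidney were fixed in 4% formaldehyde for H&E staining, and blood was analysed for AST, ALT, BUN and creatinine.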

[3] = test system: Mus musculus; assay: Toxicity in Balb/c mouse assessed as change in body weight at 500 to 1000 mg/kg, ip; assay type: organism-based; design: dose 500-1000 mg/kg, route intraperitoneal; conditions: in vivo; summary of the method: as §2
[4] = test system: 293T; assay: Inhibition of full-length X4 tropic HIV-1 clone pNL4-3 Vif binding to Cullin5 (unknown origin) transfected in human 293T cells measured at 50 uM after 48 hrs by co-immunoprecipitation assay; assay type: cell-based; summary of the method: as §1
[5] = test system: Mus musculus; assay: Toxicity in Balb/c mouse assessed as effect on ALT level at 500 to 1000 mg/kg, ip; assay type: organism-based; design: dose 500-1000 mg/kg, route intraperitoneal; conditions: in vivo; summary of the method: as §2
[6] = (§3) Inhibition of purified X4 tropic HIV-1 clone pNL4-3 His tagged Vif binding to recombinant human APOBEC3G expressed in Escherichia coli BL21 assessed as reduction in max resonance unit at 4 uM preincubated with APOBEC3G for 30 mins by surface plasmon resonance method relative to untreated A3G protein control
Summary of the method: (§4)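 His-tagged Vif and A3G were expressed from pET32a in E. coli BL21 with 1 mM IPTG and purified on Ni-agarose (500 mM imidazole elution). Vif-His was immobilized on a CM5 chip in 10 mM acetate, pH 4.0, then blocked with 1 M ethanolamine. A3G-His was pre-incubated at 25 °C for 30 min with compound or DMSO in 10 mM PBS with 5% DMSO before injection. SPR binding was read as max resonance units.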

[7] = test system: 293T; assay: Inhibition of full-length X4 tropic HIV-1 clone pNL4-3 Vif/human APOBEC3G complex transfected in human 293T cells assessed as increase in cellular APOBEC3G level measured after 48 hrs by fluorescence microscopy relative to control; assay type: cell-based
Summary of the method: (§5)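 293T cells were co-transfected with Vif and A3G-GFP plasmids, then treated with DMSO or a dilution series of compound. After 48 h, A3G-GFP was measured as mean fluorescence intensity on a plate reader, by western blot, or by fluorescence microscopy, each compared with the DMSO control.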

[8] = test system: 293T; assay: Inhibition of full-length X4 tropic HIV-1 clone pNL4-3 Vif/human APOBEC3G complex transfected in human 293T cells measured at 50 uM after 48 hrs by GFP-based fluorescence assay relative to control; assay type: cell-based
Summary of the method: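 This was the primary screen in 293T cells co-transfected with HA-Vif and A3G-GFP plasmids (Lipofectamine 2000) and given a single compound concentration. DMSO-only wells and A3G-GFP-only transfected wells served as controls. GFP was read after 48 h. A3G-GFP MFI fold change was scored as −, none or <1; +, 1–2; ++, 2–3; +++, >3.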

[9] = test system: Mus musculus; assay: Toxicity in Balb/c mouse assessed as effect on BUN level at 500 to 1000 mg/kg, ip; assay type: organism-based; design: dose 500-1000 mg/kg, route intraperitoneal; conditions: in vivo; summary of the method: as §2
[10] = test system: Mus musculus; assay: Toxicity in Balb/c mouse assessed as effect on CRE level at 500 to 1000 mg/kg, ip; assay type: organism-based; design: dose 500-1000 mg/kg, route intraperitoneal; conditions: in vivo; summary of the method: as §2
[11] = test system: Human immunodeficiency virus 1; assay: Antiviral activity against X4 tropic HIV-1 clone pNL4-3 infected in human PBMC cells assessed as reduction in p24 antigen at 0.00005 to 5 uM after 4 days by ELISA; assay type: functional, organism-based
[12] = test system: Mus musculus; assay: Toxicity in Balb/c mouse assessed as abnormality in spleen at 500 to 1000 mg/kg, ip; assay type: organism-based; design: dose 500-1000 mg/kg, route intraperitoneal; conditions: in vivo; summary of the method: as §2
[13] = test system: 293T; assay: Inhibition of full-length X4 tropic HIV-1 clone pNL4-3 Vif binding to ElonginB (unknown origin) transfected in human 293T cells measured at 50 uM after 48 hrs by co-immunoprecipitation assay; assay type: cell-based; summary of the method: as §1
[14] = test system: 293T; assay: Inhibition of full-length X4 tropic HIV-1 clone pNL4-3 Vif/human APOBEC3G complex transfected in human 293T cells assessed as increase in cellular APOBEC3G level measured after 48 hrs by Western blot analysis relative to control; assay type: cell-based; summary of the method: as §5
[15] = test system: Mus musculus; assay: Toxicity in Balb/c mouse assessed as abnormality in liver at 500 to 1000 mg/kg, ip; assay type: organism-based; design: dose 500-1000 mg/kg, route intraperitoneal; conditions: in vivo; summary of the method: as §2
[16] = test system: Human immunodeficiency virus 1; assay: Antiviral activity against X4 tropic HIV-1 clone pNL4-3 infected in H9 cells assessed as reduction in p24 antigen after 4 days by ELISA; assay type: functional, organism-based; conditions: Human immunodeficiency virus 1, pNL4-3, H9, 96 h
[17] = test system: Mus musculus; assay: Toxicity in Balb/c mouse assessed as effect on AST level at 500 to 1000 mg/kg, ip; assay type: organism-based; design: dose 500-1000 mg/kg, route intraperitoneal; conditions: in vivo; summary of the method: as §2
[18] = Cytotoxicity against human H9 cells by MTS assay; assay type: cell-based
[19] = test system: Mus musculus; assay: Toxicity in Balb/c mouse assessed as abnormality in lung at 500 to 1000 mg/kg, ip; assay type: organism-based; design: dose 500-1000 mg/kg, route intraperitoneal; conditions: in vivo; summary of the method: as §2
[20] = test system: Mus musculus; assay: Toxicity in Balb/c mouse assessed as abnormality in heart at 500 to 1000 mg/kg, ip; assay type: organism-based; design: dose 500-1000 mg/kg, route intraperitoneal; conditions: in vivo; summary of the method: as §2
[21] = as §3, with “at 9” for “at 4”; summary of the method: as §4

| Compound | IC50 [16] [µM] | fold change (FC) [8] | CC50 [18] [µM] | other results |
| --- | --- | --- | --- | --- |
| CCN(CC)c1ccc(/C=C(\C#N)c2nc3ccccc3[nH]2)cc1 | 0.00345 | > 3 | > 50 | inhibition [1]: inactive; Activity [2]: Non-toxic; Activity [3]: Non-toxic; inhibition [4]: inactive; Activity [5]: Non-toxic; inhibition [6]: 17%; inhibition [7]: Dose-dependent effect; Activity [9]: Non-toxic; Activity [10]: Non-toxic; Activity [11]: Active; Activity [12]: Non-toxic; inhibition [13]: inactive; inhibition [14]: Dose-dependent effect; Activity [15]: Non-toxic; Activity [17]: Non-toxic; Activity [19]: Non-toxic; Activity [20]: Non-toxic |
| COc1cc(/C=C(\C#N)c2nc3ccccc3[nH]2)ccc1O | 0.058 | > 3 | > 50 | inhibition [1]: inactive; Activity [2]: Non-toxic; Activity [3]: Non-toxic; inhibition [4]: inactive; Activity [5]: Non-toxic; inhibition [7]: Dose-dependent effect; Activity [9]: Non-toxic; Activity [10]: Non-toxic; Activity [11]: Active; Activity [12]: Non-toxic; inhibition [13]: inactive; inhibition [14]: Dose-dependent effect; Activity [15]: Non-toxic; inhibition [21]: 17%; Activity [17]: Non-toxic; Activity [19]: Non-toxic; Activity [20]: Non-toxic |
| CC(C)c1ccc(/C=C(\C#N)c2nc3ccccc3[nH]2)cc1 | > 50 | < 1 | > 50 |  |
| CCN(CC)c1ccc(/C=C(\C#N)c2nc3ccccc3s2)cc1 | 5.92 | > 3 | > 50 |  |
| CCN(CC)c1ccc(/C=C(\C#N)c2nc3ccccc3[nH]2)c(O)c1 | 1.5 | > 3 | > 50 |  |
| CCN(CC)c1ccc(/C=C(\C#N)c2nc3ccncc3[nH]2)cc1 | 7.3 | 2 | > 50 |  |
| CN(C)c1ccc(/C=C(\C#N)c2nc3ccccc3[nH]2)c(O)c1 | > 50 | > 3 | > 50 |  |
| CCc1ccc(/C=C(\C#N)c2nc3ccccc3[nH]2)cc1 | > 50 | < 1 | > 50 |  |
| CCN(CC)c1ccc(/C=C(\C#N)c2nc3cc(OC(F)(F)F)ccc3[nH]2)cc1 | 1.35 | > 3 | > 50 |  |
| COc1cc(OC)c(OC)cc1/C=C(\C#N)c1nc2ccccc2[nH]1 | > 50 | 1 | > 50 |  |
| CCN(CC)c1ccc(/C=C(\C#N)c2nc3cc(C(=O)OC)ccc3[nH]2)cc1 | 1.68 | 2 | > 50 |  |
| CCN(CCO)c1ccc(/C=C(\C#N)c2nc3ccccc3[nH]2)cc1 | 6.11 | 1 | > 50 |  |
| CCN(CC)c1ccc(/C=C(\C#N)c2nc3cccnc3[nH]2)cc1 | 3.58 | 2 | > 50 |  |
| CCN(CC)c1cccc(/C=C(\C#N)c2nc3ccccc3[nH]2)c1 | > 50 | < 1 | > 50 |  |

Continued, in another order:

| IC50 [16] [µM] | Compound | fold change (FC) [8] | CC50 [18] [µM] | other results |
| --- | --- | --- | --- | --- |
| 2.85 | COc1ccc(/C=C(\C#N)c2nc3ccccc3[nH]2)cc1 | 2 | > 50 |  |
| 0.36 | N#C/C(=C\c1ccc2[nH]ncc2c1)c1nc2ccccc2[nH]1 | 2 | > 50 |  |
| > 50 | CCN(CC)c1ccc(/C=C(\C#N)c2nc3cc(Cl)ccc3[nH]2)cc1 | 2 | > 50 |  |
| 4.42 | CCN(CC)c1ccc(/C=C(\C#N)c2nc3cc(OC)ccc3[nH]2)cc1 | 2 | > 50 |  |
| 0.75 | CCN(CC)c1ccc(/C=C(\C#N)c2nc3cc(SC)ccc3[nH]2)cc1 | 2 | > 50 |  |
| > 50 | CCN(CC)c1ccc(/C=C(\C#N)c2nc3cc(F)ccc3[nH]2)cc1 | > 3 | > 50 |  |
| 0.51 | CN(C)c1ccc(/C=C(\C#N)c2nc3ccccc3[nH]2)cc1 | 2 | > 50 |  |
